Calls of active or inactive are those of the source. The calls are words filed in the database; no cut-off is given here.
Key:
[1] = Metal chelating activity assessed as compound-Cu2+ complex formation measured after 40 mins by calcein dye based fluorescence assay; details: dose 10-50 µM
Summary of the method: (§1)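 Calcein (10 µM) in 50 mM HEPES was quenched by 10 µM CuCl₂ (or FeCl₃ for the Fe³⁺ arm). Chelator was added from DMSO stock to a final 10 or 50 µM and incubated 40 min at room temperature. Recovery rate was calculated from fluorescence (λex 485 / λem 520 nm); n = 3.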

[2] = Metal chelating activity assessed as compound-Fe3+ complex formation measured after 40 mins by calcein dye based fluorescence assay; details: dose 10-50 µM; summary of the method: as §1
[3] = Drug metabolism in human PANC-1 cells assessed as nitric oxide release at 10 uM measured after 8 hrs by Griess assay; type: ADME, cell-based; details: panc-1, 8 h
Summary of the method: (§2)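 Cells exposed 8 h to 10 µM compound. Nitrite measured by Griess reagent kit at 540 nm against a NaNO₂ calibration curve. Mean ± SD, n = 3.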

[4] = Drug metabolism in human SW1990 cells assessed as nitric oxide release at 10 uM measured after 8 hrs by Griess assay; type: ADME, cell-based; details: sw1990, 8 h; summary of the method: as §2
A549 [5] = assay: Cytotoxicity against human A549 cells assessed as reduction in cell viability at 10 to 20 uM measured after 48 hrs by MTT assay; type: functional, cell-based; details: dose 10-20 µM
HeLa [6] = assay: Cytotoxicity against human HeLa cells assessed as reduction in cell viability at 10 to 20 uM measured after 48 hrs by MTT assay; type: functional, cell-based; details: dose 10-20 µM
HepG2 [7] = assay: Cytotoxicity against human HepG2 cells assessed as reduction in cell viability at 10 to 20 uM measured after 48 hrs by MTT assay; type: functional, cell-based; details: dose 10-20 µM
Summary of the method: (§3)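 MTT assay with 48 h compound exposure at 10 or 20 µM. Cells seeded 6 × 10⁴ per well and grown 24 h beforehand. MTT 4 h, DMSO solubilisation, A490 read. Percent cell death given as mean ± SD, n = 3.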

MCF7 [8] = assay: Cytotoxicity against human MCF7 cells assessed as reduction in cell viability at 10 to 20 uM measured after 48 hrs by MTT assay; type: functional, cell-based; details: dose 10-20 µM; summary of the method: as §3
PANC-1 [9] = assay: Cytotoxicity against human PANC-1 cells assessed as reduction in cell viability at 10 uM measured after 48 hrs by MTT assay; type: functional, cell-based; summary of the method: as §3
PANC-1 [10] = assay: Cytotoxicity against human PANC-1 cells assessed as reduction in cell viability at 20 uM measured after 48 hrs by MTT assay relative to control; type: functional; summary of the method: as §3
A549 [11] = assay: Cytotoxicity against human A549 cells assessed as reduction in cell viability measured after 48 hrs by MTT assay; type: functional, cell-based; details: A549, 48 h
HeLa [12] = assay: Cytotoxicity against human HeLa cells assessed as reduction in cell viability measured after 48 hrs by MTT assay; type: functional, cell-based
HepG2 [13] = assay: Cytotoxicity against human HepG2 cells assessed as reduction in cell viability measured after 48 hrs by MTT assay; type: functional, cell-based; details: HepG2, 48 h
Summary of the method: (§4)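 Cells seeded 6 × 10⁴ per well, cultured 24 h at 37 °C under 5% CO₂, then exposed to compound for 48 h, with or without 50 µM CuCl₂ or FeCl₃ co-incubation. MTT added for 4 h at 37 °C, formazan dissolved in DMSO, A490 read. IC50 reported as mean (SD), n = 3.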

MCF7 [14] = assay: Cytotoxicity against human MCF7 cells assessed as reduction in cell viability measured after 48 hrs by MTT assay; type: functional, cell-based; details: MCF7, 48 h; summary of the method: as §4
PANC-1 [15] = assay: Cytotoxicity against human PANC-1 cells assessed as reduction in cell viability measured after 48 hrs by MTT assay; type: functional, cell-based; details: PANC-1, 48 h; summary of the method: as §4
HCT-116 [16] = assay: Cytotoxicity against human HCT-116 cells assessed as reduction in cell viability measured after 48 hrs by MTT assay; type: functional, cell-based; details: HCT-116, 48 h; summary of the method: as §4
PC-3 [17] = assay: Cytotoxicity against human PC-3 cells assessed as reduction in cell viability measured after 48 hrs by MTT assay; type: functional, cell-based; details: PC-3, 48 h; summary of the method: as §4
SW1990 [18] = assay: Cytotoxicity against human SW1990 cells assessed as reduction in cell viability measured after 48 hrs by MTT assay; type: functional, cell-based; details: SW1990, 48 h; summary of the method: as §4
A549 [19] = assay: Cytotoxicity against human A549 cells assessed as reduction in cell viability measured after 48 hrs in presence of CuCl2 by MTT assay; type: functional, cell-based; details: A549, 48 h
HeLa [20] = assay: Cytotoxicity against human HeLa cells assessed as reduction in cell viability measured after 48 hrs in presence of CuCl2 by MTT assay; type: functional, cell-based
HepG2 [21] = assay: Cytotoxicity against human HepG2 cells assessed as reduction in cell viability measured after 48 hrs in presence of CuCl2 by MTT assay; type: functional, cell-based; details: HepG2, 48 h; summary of the method: as §4
MCF7 [22] = assay: Cytotoxicity against human MCF7 cells assessed as reduction in cell viability measured after 48 hrs in presence of CuCl2 by MTT assay; type: functional, cell-based; details: MCF7, 48 h; summary of the method: as §4
PANC-1 [23] = assay: Cytotoxicity against human PANC-1 cells assessed as reduction in cell viability measured after 48 hrs in presence of CuCl2 by MTT assay; type: functional, cell-based; details: PANC-1, 48 h; summary of the method: as §4
HCT-116 [24] = assay: Cytotoxicity against human HCT-116 cells assessed as reduction in cell viability measured after 48 hrs in presence of CuCl2 by MTT assay; type: functional, cell-based; details: HCT-116, 48 h; summary of the method: as §4
PC-3 [25] = assay: Cytotoxicity against human PC-3 cells assessed as reduction in cell viability measured after 48 hrs in presence of CuCl2 by MTT assay; type: functional, cell-based; details: PC-3, 48 h; summary of the method: as §4
SW1990 [26] = assay: Cytotoxicity against human SW1990 cells assessed as reduction in cell viability measured after 48 hrs in presence of CuCl2 by MTT assay; type: functional, cell-based; details: SW1990, 48 h; summary of the method: as §4
A549 [27] = assay: Cytotoxicity against human A549 cells assessed as reduction in cell viability measured after 48 hrs in presence of FeCl3 by MTT assay; type: functional, cell-based; details: A549, 48 h
HeLa [28] = assay: Cytotoxicity against human HeLa cells assessed as reduction in cell viability measured after 48 hrs in presence of FeCl3 by MTT assay; type: functional, cell-based
HepG2 [29] = assay: Cytotoxicity against human HepG2 cells assessed as reduction in cell viability measured after 48 hrs in presence of FeCl3 by MTT assay; type: functional, cell-based; details: HepG2, 48 h; summary of the method: as §4
MCF7 [30] = assay: Cytotoxicity against human MCF7 cells assessed as reduction in cell viability measured after 48 hrs in presence of FeCl3 by MTT assay; type: functional, cell-based; details: MCF7, 48 h; summary of the method: as §4
PANC-1 [31] = assay: Cytotoxicity against human PANC-1 cells assessed as reduction in cell viability measured after 48 hrs in presence of FeCl3 by MTT assay; type: functional, cell-based; details: PANC-1, 48 h; summary of the method: as §4
HCT-116 [32] = assay: Cytotoxicity against human HCT-116 cells assessed as reduction in cell viability measured after 48 hrs in presence of FeCl3 by MTT assay; type: functional, cell-based; details: HCT-116, 48 h; summary of the method: as §4
PC-3 [33] = assay: Cytotoxicity against human PC-3 cells assessed as reduction in cell viability measured after 48 hrs in presence of FeCl3 by MTT assay; type: functional, cell-based; details: PC-3, 48 h; summary of the method: as §4
SW1990 [34] = assay: Cytotoxicity against human SW1990 cells assessed as reduction in cell viability measured after 48 hrs in presence of FeCl3 by MTT assay; type: functional, cell-based; details: SW1990, 48 h; summary of the method: as §4
[35] = Cytotoxicity against human H6C7 cells assessed as reduction in cell viability measured after 48 hrs by MTT assay; type: cell-based; details: H6C7, 48 h; summary of the method: as §4
[36] = Cytotoxicity against human RWPE2 cells assessed as reduction in cell viability measured after 48 hrs by MTT assay; type: cell-based; details: RWPE2, 48 h; summary of the method: as §4
SW1990 [37] = assay: Induction of apoptosis in human SW1990 cells at 12 uM measured after 24 hrs by Annexin V-FITC/propidium iodide staining based flow cytometry; type: functional, cell-based
Summary of the method: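 SW1990 cells seeded 5 × 10⁵ per well and grown 24 h, then treated 24 h at 8 or 12 µM. Optional 1 h pretreatment with 20 mM NAC or 50 µM carboxyl-PTIO before 12 µM treatment. Cells stained with annexin V-FITC 15 min and PI 5 min at room temperature in the dark, then analysed by flow cytometry. Mean ± SD, n = 3.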

SW1990 [38] = assay: Antitumor activity against human SW1990 cells xenografted in Balb/c nude mouse assessed as tumor size at 20 mg/kg, iv administered every 3 days measured after 21 days (reference value: 1.23 +/- 0.25 cm3); type: functional; details: time 21 day
Summary of the method: (§5)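 Male BALB/c nude mice, 3–5 weeks old, given 1 × 10⁷ SW1990 cells subcutaneously; when tumors reached about 65 mm³, randomised to groups of eight. Saline vehicle control, dosing intravenously every three days. Tumor size monitored every two days for three weeks; tumors dissected at sacrifice on day 21, volume = d² × D/2 (d smallest, D largest diameter). Mean ± SD.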

SW1990 [39] = assay: Antitumor activity against human SW1990 cells xenografted in Balb/c nude mouse assessed as tumor growth inhibition at 20 mg/kg, iv administered every 3 days measured after 21 days relative to control; type: functional; details: 504 h, time 21 day, read-out: TGI; summary of the method: as §5

In the case of `O=C(NCCCOc1no[n+]([O-])c1S(=O)(=O)c1ccccc1)c1ccc2cccc(O)c2n1`, the Activity [1] is reported as “Dose-dependent effect”, the Activity [2] is reported as “Dose-dependent effect” and the Drug metabolism [3] is reported as “Metabolite_Detected”. For the same molecule, the Drug metabolism [4] was “Metabolite_Detected”, the Activity (A549 [5]) was “Active” and the Activity (HeLa [6]) was “Active”. For the same molecule, the Activity (HepG2 [7]) was “Active”, the Activity (MCF7 [8]) was “Active” and the Activity (PANC-1 [9]) was “Active”. For the same molecule, the Activity (PANC-1 [10]) was 75.2%, the IC50 (A549 [11]) was 13.8 µM and the IC50 (HeLa [12]) was 28.7 µM. The IC50 (HepG2 [13]) was 17.9 µM, the IC50 (MCF7 [14]) was 13.4 µM and the IC50 (PANC-1 [15]) was 7.54 µM. For the same molecule, the IC50 (HCT-116 [16]) was 14.6 µM, the IC50 (PC-3 [17]) was 11.7 µM and the IC50 (SW1990 [18]) was 9.24 µM. The IC50 (A549 [19]) was 4.68 µM, the IC50 (HeLa [20]) was 9.56 µM and the IC50 (HepG2 [21]) was 6.32 µM. It also gave an IC50 (MCF7 [22]) of 3.23 µM, an IC50 (PANC-1 [23]) of 0.86 µM and an IC50 (HCT-116 [24]) of 5.2 µM. The IC50 (PC-3 [25]) was 5.63 µM, the IC50 (SW1990 [26]) was 1.47 µM and the IC50 (A549 [27]) was 17.9 µM. The IC50 (HeLa [28]) was 33.2 µM, the IC50 (HepG2 [29]) was 22.4 µM and the IC50 (MCF7 [30]) was 18.2 µM. For the same molecule, the IC50 (PANC-1 [31]) was 13.9 µM, the IC50 (HCT-116 [32]) was 20.1 µM and the IC50 (PC-3 [33]) was 17.1 µM. For the same molecule, the IC50 (SW1990 [34]) was 12.1 µM, the IC50 [35] was 9.05 µM and the IC50 [36] was 8.77 µM.

For `Oc1cccc2cccnc12` [OXYQUINOLINE], the Activity [1] was “Dose-dependent effect”, the Activity [2] was “Dose-dependent effect” and the Activity (PANC-1 [10]) was 48%. The IC50 (A549 [11]) was 31.2 µM, the IC50 (HeLa [12]) was > 50 µM and the IC50 (HepG2 [13]) was > 50 µM. For the same molecule, the IC50 (MCF7 [14]) was > 50 µM, the IC50 (PANC-1 [15]) was 24.5 µM and the IC50 (HCT-116 [16]) was 21.1 µM. The IC50 (PC-3 [17]) was 32 µM, the IC50 (SW1990 [18]) was 32.1 µM and the IC50 (A549 [19]) was 6.58 µM. The IC50 (HeLa [20]) was 35.6 µM, the IC50 (HepG2 [21]) was 32.1 µM and the IC50 (MCF7 [22]) was 21.1 µM. The IC50 (PANC-1 [23]) was 7.43 µM, the IC50 (HCT-116 [24]) was 7.25 µM and the IC50 (PC-3 [25]) was 14.4 µM. The IC50 (SW1990 [26]) was 10.2 µM, the IC50 (A549 [27]) was 32.6 µM and the IC50 (HeLa [28]) was > 50 µM. For the same molecule, the IC50 (HepG2 [29]) was > 50 µM, the IC50 (MCF7 [30]) was > 50 µM and the IC50 (PANC-1 [31]) was 30.4 µM. The IC50 (HCT-116 [32]) was 26.3 µM, the IC50 (PC-3 [33]) was > 50 µM and the IC50 (SW1990 [34]) was > 50 µM. For the same molecule, the IC50 [35] was 20.1 µM, the IC50 [36] was 25.6 µM and the Activity (SW1990 [37]) was “Active”. For the same molecule, the Activity (SW1990 [38]) was 0.68 cm3 and the inhibition in vivo at 20 mg/kg (SW1990 [39]) was 44.7%.

Reference: ChEMBL document CHEMBL4732146, “Nitric oxide-donating and reactive oxygen species-responsive prochelators based on 8-hydroxyquinoline as anticancer agents” (Eur J Med Chem, 2021)
